Experimental data taken from ChEMBL document CHEMBL1154402, “Antiviral effect of orally administered (-)-beta-D-2-aminopurine dioxolane in woodchucks with chronic woodchuck hepatitis virus infection” (Antimicrob Agents Chemother, 2007).
One block for each molecule: values may come before it.

What was measured:
Marmota monax [1] = assay: Cmax in woodchuck hepatitis virus-negative woodchucks assessed as 9-(beta-D-1,3-dioxolan-4-yl)guanine at 33.3 mg/kg, iv administered as single dose; format: ADME, organism-based; parameters: dose 33.3 mg/kg, route intravenous; details: in vivo
Outline: (§1)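 Three WHV-negative adult woodchucks got a 33.3 mg/kg iv bolus, with one saline control. After a 4-week washout the same three got 33.3 mg/kg orally. Blood was drawn predose and at 0.25–24 h. Serum APD and DXG were measured by HPLC-UV (LOQ 0.2 µM) and analysed noncompartmentally. AUC0-∞ used the trapezoidal rule, extrapolated by Clast/λz.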

Marmota monax [2] = assay: AUC (0 to infinity) in woodchuck hepatitis virus-negative woodchucks assessed as 9-(beta-D-1,3-dioxolan-4-yl)guanine at 33.3 mg/kg, iv administered as single dose; format: ADME, organism-based, Plasma; parameters: time infinity, dose 33.3 mg/kg, route intravenous; details: in vivo; outline: as §1
Marmota monax [3] = assay: Terminal elimination half life in woodchuck hepatitis virus -negative woodchucks assessed as 9-(beta-D-1,3-dioxolan-4-yl)guanine at 33.3 mg/kg, iv administered as single dose followed by dose of 33.3 mg/kg, po after 4 weeks washout period; format: ADME, organism-based; details: in vivo, 672 h; outline: as §1
[4] = AUC (0 to infinity) in iv dosed mouse; format: ADME, organism-based; parameters: route intravenous, time infinity; details: plasma
[5] = Oral bioavailability in mouse; format: ADME, organism-based; details: in vivo
[6] = AUC (0 to infinity) in orally dosed mouse; format: ADME, organism-based; parameters: route oral, time infinity; details: plasma, po
Marmota monax [7] = assay: Cmax in woodchuck hepatitis virus-negative woodchucks assessed as 9-(beta-D-1,3-dioxolan-4-yl)guanine at 33.3 mg/kg iv followed by after 4 weeks washout period administered 33.3 mg/kg, po; format: ADME, organism-based; details: in vivo, 672 h; outline: as §1
Marmota monax [8] = assay: AUC (0 to infinity) in woodchuck hepatitis virus -negative woodchucks assessed as 9-(beta-D-1,3-dioxolan-4-yl)guanine at 33.3 mg/kg, iv administered as single dose followed by dose of 33.3 mg/kg, po after 4 weeks washout period; format: ADME, organism-based, Plasma; details: in vivo, 672 h; outline: as §1
Marmota monax [9] = assay: Terminal elimination half life in woodchuck hepatitis virus-negative woodchucks assessed as 9-(beta-D-1,3-dioxolan-4-yl)guanine at 33.3 mg/kg, iv administered as single dose; format: ADME, organism-based; parameters: dose 33.3 mg/kg, route intravenous; details: in vivo; outline: as §1
Rhesus monkey = assay: Terminal elimination half life in orally dosed monkey assessed as 9-(beta-D-1,3-dioxolan-4-yl)guanine; format: ADME, organism-based, Macaca mulatta; details: in vivo, po
Mus musculus = assay: Terminal elimination half life in orally dosed mouse assessed as 9-(beta-D-1,3-dioxolan-4-yl)guanine; format: ADME, organism-based; details: in vivo, po
[10] = tested on: Woodchuck hepatitis virus; assay: Antiviral activity against woodchuck hepatitis virus infected woodchucks assessed as log reduction of serum viral DNA per ml of serum after 4 weeks; format: functional

Cmax (Marmota monax [1]): 24.6 µM | AUC (Marmota monax [2]): 146.2 µM·h | beta t1/2 (Marmota monax [3]): 12.1 h | AUC(0-inf) [4]: 818 µM·h | bioavailability [5]: 114% | AUC(0-inf) [6]: 930 µM·h | Cmax (Marmota monax [7]): 20.3 µM | AUC (Marmota monax [8]): 309.7 µM·h | beta t1/2 (Marmota monax [9]): 3.7 h | beta t1/2 (Rhesus monkey): 1.5 h | beta t1/2 (Mus musculus): 1 h
Compound: Nc1nc2c(ncn2[C@H]2CO[C@@H](CO)O2)c(=O)[nH]1

Compound: Cc1cn([C@H]2O[C@@H](CO)[C@H](O)[C@H]2F)c(=O)[nH]c1=O [CLEVUDINE]
Activity [10]: 8.2

Compound: CC(C)OC(=O)OCOP(=O)(CO[C@H](C)Cn1cnc2c(N)ncnc21)OCOC(=O)OC(C)C.O=C(O)/C=C/C(=O)O [TENOFOVIR DISOPROXIL FUMARATE]
Activity [10]: 1.5

Compound: Nc1nc(=O)n([C@@H]2CS[C@H](CO)O2)cc1F [EMTRICITABINE]
Activity [10]: 4.9

Compound: Nc1ccn([C@@H]2CS[C@H](CO)O2)c(=O)n1 [LAMIVUDINE]
Activity [10]: 2.5

Compound: Nc1ncnc2c1ncn2[C@H]1C[C@H](O)[C@@H](CO)O1 [DEOXYADENOSINE]
Activity [10]: 1.5

Compound: CC(=O)OCC(CCn1cnc2cnc(N)nc21)COC(C)=O [FAMCICLOVIR]
Activity [10]: 1.4
